Here are results for ten compounds from PMC10907227 (Nature methods, 2020).

What is called solubility is the concentration that dissolves in the medium under given conditions. A high value points to much dissolved substance.

Converted amounts (≈) assume the structure as drawn. “Also recorded” adds a separate entry of the source.

The nature of series [1]: Solubility testing in PEG-300-based injectable formulation. The format is physicochemical. Particulars: for Maximum soluble dose: IP injection, injectable formulation; for Relative solubility in the PEG-300-based formulation: comparison in words; for Maximum amount that could be administered IP in the PEG-300 formulation: injection volume limit of ~0.5 mL, mice. In a few lines:
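Formulation: 10% ethanol (v/v), 10% glycerol (v/v), 10% 2-hydroxypropyl-β-cyclodextrin (w/v), 35% PEG-300 (v/v) in water. Pre-weighed compound was dissolved or suspended in ethanol, then combined with the other components and vortexed 15 min to make a 28 mM solution or suspension. […] IP dose was limited by an injection volume of ~0.5 mL.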

In the next series the test system is AkaLuc. Particulars: AkaLuc with AkaLumine, intrapulmonary locations; cited from earlier work.
The target of series [2] is T1, Antares (Oplophorus gracilirostris, UniProt Q9GV45, A31E/A60N/A81I/F95D/I117V/K70R/L54V/L99Q/M102K/N193R/P142E/Q151K/Q38R/Q45L/V71I/Y165I).
Series [3] concerns the target T1, Antares. Briefly: Decay of Antares luminescence signal over time. The class given is biochemical. Particulars: purified Antares, 60 min.
The format of series [4] is in vivo, mice. In a few lines:
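Male C57Bl/6 mice, 4 months old, received three daily IP injections: 12 mg P-407 in 480 µL water; 12 mg P-407 plus 1.7 mg test compound in 480 µL water; or test compound in P-407 at 1.3 or 4.2 µmol. Body weight was tracked. On day 4 mice were euthanized by CO2 and cardiac exsanguination, with terminal blood taken for CBC and serum biochemistry. Lung, liver and kidney were examined histologically.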

For series [5], the system named is Orange CaMBI. The format is in vivo, mice. Particulars: sustained-release HFz (P-407). In a few lines: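 Transgenic mice doubly hemizygous for albumin-Cre and CAG-LSL-Orange CaMBI 110, abdominal hair removed, anesthetized with IP ketamine 200 mg/kg in 100 µL water. Test compound given with poloxamer-407 in 480 µL water. Imaged in a lab-built system, time-lapse with <1 s exposures on a consumer digital camera, with vasopressin given. Decay fitted as monoexponential.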

Series [6] deals with T1, Antares. Briefly: Enzymatic analysis of Antares with furimazine analogs. Particulars: purified Antares; for Vmax and thereby kcat compared to furimazine: DPBS with 0.01% FBS. The format is biochemical.
Series [7] deals with T1, Antares. Briefly: Hydrodynamic transfection and bioluminescence imaging of nude mice. The format is in vivo.
The target in series [8] is T1, Antares. Briefly: Spectral analysis of Antares with furimazine analogs. Particulars: 400 to 700 nm. The format is biochemical.
Series [9] can be described thus: Substrate stability at 37 °C in DPBS with or without 10% FBS. The class given is in vitro ADME.
A short description of the next series: physchem. Particulars: aqueous with cosolvent or surfactant or cyclodextrin.
The subject of series [10] is Orange CaMBI. Particulars: liver; cited from earlier work.
For series [11] the following is noted: previously published PEG-300-based aqueous formulation; cited from earlier work.
Series [12] concerns the target T1, Antares. Particulars: limited amount of furimazine that can be administered; cited from earlier work.
Where [13] appears, read: 1.3 μmol IP, PEG-300 formulation, mouse liver.

On to `Oc1c(Cc2ccccc2)nc2c(-c3ccncc3)nc(-c3ccccc3)cn12` [8pyDTZ, reference compound], for which, in series [1], the Maximum soluble dose stood at 4 µmol.
Turning to `CN(C)c1ccc(/C=C/C=C/C2=N[C@@H](C(=O)O)CS2)cc1` [AkaLumine], the “Detectable light per reporter molecule relative to FLuc and D-luciferin” value in the series on AkaLuc is reported as ~ 13 times.
On to `O=c1c(Cc2ccccc2)nc2c(-c3ccccc3)[nH]c(-c3ccccc3)cn1-2` [DTZ, diphenylterazine, reference compound], for which, in series [1], the Maximum soluble dose worked out at 1 µmol.
In the case of `O=c1c(Cc2ccco2)nc2c(Cc3ccccc3)[nH]c(-c3ccc(O)cc3)cn1-2` [compound A, 8-benzyl-2-(furan-2-ylmethyl)-6-(4-hydroxyphenyl)imidazo[1,2-a]pyrazin-3(7H)-one], at Antares [2] (1.3 μmol IP, PEG-300 vehicle, liver), the “Total integrated output compared with furimazine” value is reported as “more total integrated output”. Moreover, the “Decrease of light output over time compared with the other substrates” value on Antares [3] is listed as “decreased more rapidly over time”. The “Appearance at 28 mM in the PEG-300-based formulation” value in [1] (28 mM, backlit image) is “insoluble pellet”.
Consider `O=c1c(Cc2ccco2)nc2c(Cc3ccccc3)[nH]c(-c3cccc(O)c3)cn1-2` [compound B, 8-benzyl-2-(furan-2-ylmethyl)-6-(3-hydroxyphenyl)imidazo[1,2-a]pyrazin-3(7H)-one], for which the “Gross examination of organs and histology of liver, lung and kidney” value in series [4] (HFz with P-407, three daily IP injections, listed as HFz) is “no signs of toxicity; also recorded: no abnormalities were found”. The Saturating dose on Antares [2] (IP, PEG-300 formulation, liver) came to 4.2 µmol. For the same compound, the “Light (brightness) relative to the maximum/saturating dose of furimazine” value on Antares [2] (substrate at saturating (maximal) dose, IP, Antares-expressing transgenic mice) is on record as “approximately four-fold”. In the series on Orange CaMBI [5], the “Time signals were bright enough to be seen by the naked eye in the dark” value is greater than 1 h. In addition, the “Time of peak brightness after substrate injection” value in the series on Orange CaMBI [5] (liver) is listed as 24 min. Besides, the “Time after injection at which brightness dropped to half of its peak” value with Orange CaMBI [5] (monoexponential kinetics) is listed as ~ 60 min. In addition, the “kcat/KM compared to furimazine” value on Antares [6] is listed as “higher kcat/KM”. Besides, on Antares [7] (4.2 μmol HFz IP), the “Integrated signal over 20 min compared with Antares2-DTZ” value is “significantly exceed that of Antares2-DTZ” and the “Integrated signal over 20 min compared with LumiScarlet-8pyDTZ” value is reported as “appeared higher than that of LumiScarlet-8pyDTZ, but narrowly missed statistical significance”. Also, the Persistence of emission result on Antares [7] (4.2 μmol HFz IP, 20 min) was “uniquely sustained emission”. In addition, in series [1], the “Relative solubility in the PEG-300-based formulation” value was “noticeably more soluble than compounds A and C”; the “Maximum amount that could be administered IP in the PEG-300 formulation” value is “up to 13.3 μmol”.
In the case of `Nc1cccc(-c2cn3c(=O)c(Cc4ccco4)nc-3c(Cc3ccccc3)[nH]2)c1` [compound C, 6-(3-aminophenyl)-8-benzyl-2-(furan-2-ylmethyl)imidazo[1,2-a]pyrazin-3(7H)-one], in [1], the “Maximum amount that could be administered IP in the PEG-300 formulation” value is 4.2 µmol.
As for `O=c1c(Cc2ccco2)nc2c(Cc3ccccc3)[nH]c(-c3cccc(O)c3F)cn1-2` [compound D, 8-benzyl-6-(2-fluoro-3-hydroxyphenyl)-2-(furan-2-ylmethyl)imidazo[1,2-a]pyrazin-3(7H)-one], the “Signal output compared with HFz” value at Antares [2] (setting [13]) is “brighter signal outputs than HFz”. Also, the “Effect on emission spectrum of Antares” value at Antares [8] is given as “do not alter the emission spectrum of Antares”. Moreover, the “Vmax and thereby kcat compared to furimazine” value on Antares [6] was “improved Vmax and thereby kcat versus furimazine”. Also, the “Stability in serum compared to furimazine” value in series [9] was “retaining the improved stability in serum”.
For the compound `Nc1cccc(-c2cn3c(=O)c(Cc4ccco4)nc-3c(Cc3ccccc3)[nH]2)c1F` [compound E, 6-(3-amino-2-fluorophenyl)-8-benzyl-2-(furan-2-ylmethyl)imidazo[1,2-a]pyrazin-3(7H)-one], at Antares [2] (setting [13]), the “Improvement of signal output over HFz” value was “approximately three-fold” and the “Signal output compared with HFz” value is given as “brighter signal outputs than HFz”. Moreover, at Antares [8], the “Effect on emission spectrum of Antares” value is “do not alter the emission spectrum of Antares”. Also, on Antares [6], the “Vmax and thereby kcat compared to furimazine” value was “improved Vmax and thereby kcat versus furimazine”. Further, the “Stability in serum compared to furimazine” value in series [9] is recorded as “retaining the improved stability in serum”.
As to `Nc1cccc(-c2cn3c(=O)c(Cc4ccco4)nc-3c(Cc3ccccc3F)[nH]2)c1F` [compound F, 6-(3-amino-2-fluorophenyl)-8-(2-fluorobenzyl)-2-(furan-2-ylmethyl)imidazo[1,2-a]pyrazin-3(7H)-one], the “Body weight, blood chemistry, or histology” value in series [4] (1.3 μmol FFz in P-407 daily for three days) is “No abnormalities”. Besides, in series [4] (4.2 μmol FFz, daily for three days), the Blood chemistry result is “abnormal blood chemistry”. Further, in series [4] (in P-407, IP, mice), the “Dose that can be safely administered” value worked out at 1.3 µmol. The “Peak signal compared to compound E” value on Antares [2] (1.3 μmol, in vivo) was “further increase in peak signal”. On Antares [2] (IP), the “Light from mouse liver, 1.3 μmol FFz compared with 4.2 μmol HFz” value was “more light” and the “Light, 4.2 μmol compared with 1.3 μmol of FFz” value was “more light”. Also, in “physchem”, the concentration in solution (solubility) came to 8.8 mM (≈ 3810 µg/mL). Further, at Antares [6], the “Vmax and thereby kcat compared to compound E” value was “higher Vmax and thereby kcat”. Further, at Antares [7] (1.3 μmol FFz IP, not statistically significant), the “Brightness compared with AkaLuc with AkaLumine” value was “tended to produce more brightness”.
As to `O=c1c(Cc2ccco2)nc2c(Cc3ccccc3)[nH]c(-c3ccccc3)cn1-2` [furimazine], the “Duration of previous Orange CaMBI imaging sessions” value with Orange CaMBI [10] is listed as no more than 6 min. Besides, the “Maximum dosage limited by poor aqueous solubility” value in series [11] was 1.3 µmol. Also, the “Photon output of Antares relative to FLuc in vivo” value at Antares [12] was “~ three-fold”. In series [1] (35% PEG-300, 10% ethanol, 10% glycerol, 10% hydroxypropylcyclodextrin in water), the “Solubility in the PEG-300-based formulation” value came out at 2.8 mM (≈ 1070 µg/mL). In series [1], the “Relative solubility in the PEG-300-based formulation” value is “more soluble than DTZ”.
